Source: ChEMBL document CHEMBL3351503, “Imidazopyridine- and purine-thioacetamide derivatives: potent inhibitors of nucleotide pyrophosphatase/phosphodiesterase 1 (NPP1)” (J Med Chem, 2014)

Key:
[1] = molecular target: T1, Ectonucleotide pyrophosphatase/phosphodiesterase family member 1 (Homo sapiens) (UniProt P22413); assay: Inhibition of human NPP1 using p-Nph-5'-TMP as substrate at 10 uM
T1 sequence (whole entry): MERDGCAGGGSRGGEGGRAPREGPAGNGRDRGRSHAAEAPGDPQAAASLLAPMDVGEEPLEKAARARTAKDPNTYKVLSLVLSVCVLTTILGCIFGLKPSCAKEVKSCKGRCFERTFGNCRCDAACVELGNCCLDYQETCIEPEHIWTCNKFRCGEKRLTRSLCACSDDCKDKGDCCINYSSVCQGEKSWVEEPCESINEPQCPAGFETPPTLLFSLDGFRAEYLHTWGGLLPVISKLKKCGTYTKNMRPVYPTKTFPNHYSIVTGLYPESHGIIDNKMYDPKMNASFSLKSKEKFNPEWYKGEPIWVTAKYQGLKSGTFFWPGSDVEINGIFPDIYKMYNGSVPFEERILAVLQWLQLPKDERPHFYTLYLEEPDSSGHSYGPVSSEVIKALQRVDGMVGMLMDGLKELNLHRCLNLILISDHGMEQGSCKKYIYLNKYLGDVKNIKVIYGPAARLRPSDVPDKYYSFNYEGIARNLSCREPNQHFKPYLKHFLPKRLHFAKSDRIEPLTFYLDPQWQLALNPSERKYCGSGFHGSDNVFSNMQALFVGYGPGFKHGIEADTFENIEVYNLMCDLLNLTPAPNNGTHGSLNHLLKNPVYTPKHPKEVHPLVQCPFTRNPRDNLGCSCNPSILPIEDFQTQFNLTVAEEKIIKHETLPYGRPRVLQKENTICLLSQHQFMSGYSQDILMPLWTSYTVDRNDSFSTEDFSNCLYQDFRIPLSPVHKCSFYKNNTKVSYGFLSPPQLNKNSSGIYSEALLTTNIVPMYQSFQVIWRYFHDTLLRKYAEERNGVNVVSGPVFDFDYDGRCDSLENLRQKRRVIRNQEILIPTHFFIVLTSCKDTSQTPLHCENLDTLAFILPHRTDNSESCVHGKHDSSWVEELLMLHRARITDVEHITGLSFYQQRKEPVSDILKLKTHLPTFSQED
Method in brief: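 Single-point screen at 10 μM compound against soluble human NPP1 (20 ng), 400 μM p-Nph-5′-TMP, 50 mM Tris pH 9.0, 1 mM CaCl2, 200 μM ZnCl2, 37 °C 15 min, NaOH stop; percent inhibition from p-nitrophenolate absorbance at 400 nm; compounds in DMSO (10 mM stock).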

[2] = molecular target: T2, Ectonucleotide pyrophosphatase/phosphodiesterase family member 3 (Homo sapiens, UniProt O14638); assay: Competitive inhibition of human NPP3 using ATP as substrate
T2 sequence (O14638 whole entry): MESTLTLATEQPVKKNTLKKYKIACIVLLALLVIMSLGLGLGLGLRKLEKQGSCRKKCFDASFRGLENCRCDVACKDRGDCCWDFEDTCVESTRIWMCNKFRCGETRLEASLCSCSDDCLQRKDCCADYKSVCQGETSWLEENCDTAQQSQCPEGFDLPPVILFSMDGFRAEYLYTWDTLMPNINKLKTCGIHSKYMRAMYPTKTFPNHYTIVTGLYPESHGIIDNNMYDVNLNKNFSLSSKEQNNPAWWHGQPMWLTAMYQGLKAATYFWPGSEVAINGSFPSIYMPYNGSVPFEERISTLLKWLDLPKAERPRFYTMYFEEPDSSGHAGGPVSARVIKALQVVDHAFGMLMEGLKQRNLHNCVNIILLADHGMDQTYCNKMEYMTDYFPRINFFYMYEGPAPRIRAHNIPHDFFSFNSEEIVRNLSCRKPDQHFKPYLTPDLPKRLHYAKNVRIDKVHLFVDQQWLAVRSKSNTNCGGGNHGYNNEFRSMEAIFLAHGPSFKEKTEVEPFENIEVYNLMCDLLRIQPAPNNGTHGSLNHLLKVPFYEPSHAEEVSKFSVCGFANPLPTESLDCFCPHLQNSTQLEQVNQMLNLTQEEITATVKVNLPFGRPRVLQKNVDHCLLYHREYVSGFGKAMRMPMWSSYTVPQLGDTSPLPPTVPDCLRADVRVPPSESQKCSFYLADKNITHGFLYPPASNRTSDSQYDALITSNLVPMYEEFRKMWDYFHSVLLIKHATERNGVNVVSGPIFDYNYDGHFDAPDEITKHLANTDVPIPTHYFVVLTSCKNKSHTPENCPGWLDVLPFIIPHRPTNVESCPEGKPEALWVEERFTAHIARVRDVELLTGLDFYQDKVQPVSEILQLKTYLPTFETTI

[3] = molecular target: Autotaxin (Homo sapiens, UniProt Q13822); assay: Competitive inhibition of human NPP2 using lysophosphotidylcholine as substrate
[4] = molecular target: T3, Ectonucleotide pyrophosphatase/phosphodiesterase family member 1 (Homo sapiens, UniProt P22413); assay: Inhibition of human NPP1 using p-Nph-5'-TMP as substrate
T3 sequence (P22413 whole entry): T1 sequence (whole entry)

[5] = molecular target: T3, Ectonucleotide pyrophosphatase/phosphodiesterase family member 1; assay: Competitive inhibition of human NPP1 using p-Nph-5'-TMP as substrate by Lineweaver-Burk plot analysis
[6] = molecular target: T3, Ectonucleotide pyrophosphatase/phosphodiesterase family member 1; assay: Competitive inhibition of human NPP1 using ATP as substrate by Lineweaver-Burk plot analysis

Row | SMILES | inhibition [1] [%] | Ki [4] [µM] | Ki [5] [µM] | Ki [6] [µM] | also measured
1 | Cc1ccc(NC(=O)CSc2nc3cccnc3[nH]2)c(Cl)c1 | 2 | – | – | – | –
2 | N#Cc1cccc(NC(=O)CSc2nc3cccnc3[nH]2)c1 | 45 | – | – | – | –
3 | CC(=O)c1cccc(NC(=O)CSc2nc3cccnc3[nH]2)c1 | 50 | – | – | – | –
4 | COc1ccc(NC(=O)CSc2ncc[nH]2)cc1OC | 64 | – | – | – | –
5 | CCOC(=O)c1cccc(NC(=O)CSc2nc3cccnc3[nH]2)c1 | 15 | – | – | – | –
6 | COc1ccc(NC(=O)CSc2nc3ccc(SC)nc3[nH]2)cc1OC | 59 | – | – | – | –
7 | O=C(CSc1nc2cccnc2[nH]1)Nc1ccccc1Cl | 19 | – | – | – | –
8 | COc1ccc2nc(SCC(=O)Nc3ccc(OC)c(OC)c3)[nH]c2n1 | – | – | – | – | Ki [2]: 68.1 µM; Ki [3]: 71.2 µM
9 | COc1ccc(NC(=O)CSc2nc3cccnc3[nH]2)cc1 | 48 | – | – | – | –
10 | CCn1c(=O)[nH]c(=O)c2nc(SCC(=O)Nc3ccc(OC)c(OC)c3)[nH]c21 | 43 | – | – | – | –
11 | COc1ccc(CNC(=O)CSc2nc3cccnc3[nH]2)cc1OC | 0 | – | – | – | –
12 | COc1ccc(NC(=O)CSc2nc3c(OC(C)C)nc(N)nc3[nH]2)cc1OC | – | 11 | 11 | 89.7 | –
13 | O=C(CSc1nc2cccnc2[nH]1)Nc1ccccc1F | 13 | – | – | – | –
14 | COc1ccc(NC(=O)CCSc2nc3cccnc3[nH]2)cc1OC | 13 | – | – | – | –
15 | COc1ccc(NC(=O)CSc2nc3ccc(N4CCCCC4)nc3[nH]2)cc1OC | 27 | – | – | – | –
16 | COc1ccc(NC(=O)CSc2nc3cccnc3[nH]2)c(OC)c1 | 8 | – | – | – | –
17 | COc1ccc(NC(=O)CSc2nc3cncnc3[nH]2)cc1OC | – | 0.281 | 0.281 | 15.7 | –
18 | COc1ccc(NC(=O)CSc2nc3ccc(N4CCN(C)CC4)nc3[nH]2)cc1OC | 35 | – | – | – | –
19 | COc1ccc(NC(=O)CSc2nc3cc(Cl)cnc3[nH]2)cc1OC | – | 0.137 | 0.137 | 9.78 | –
20 | COc1ccc(NC(=O)CSc2nc3ccc(N(C)C)nc3[nH]2)cc1OC | 58 | – | – | – | –
21 | COc1cc(NC(=O)CSc2nc3cccnc3[nH]2)cc(OC)c1 | 38 | – | – | – | –
22 | COc1ccccc1NC(=O)CSc1nc2ccc[nH]c-2n1 | 21 | – | – | – | –
23 | COc1cccc(NC(=O)CSc2nc3cccnc3[nH]2)c1 | 30 | – | – | – | –
24 | COc1ccc(NC(=O)CSc2nc3c(N)nc(N)nc3[nH]2)cc1OC | – | 3.48 | 3.48 | 78 | –
25 | COc1ccc(NC(=O)CSc2nc3c(=O)n(C)c(=O)n(C)c3[nH]2)cc1OC | 23 | – | – | – | –
26 | COc1ccc(NC(=O)CSc2nc3nccnc3[nH]2)cc1OC | – | 0.131 | 0.131 | 30.2 | –

Row | SMILES | inhibition [1] [%] | Ki [4] [µM] | Ki [5] [µM] | Ki [6] [µM] | also measured
27 | COc1ccc(NC(=O)CSc2nc3c(C)ccnc3[nH]2)cc1OC | – | 0.127 | 0.127 | 7.59 | –
28 | COc1ccc(NC(=O)CSc2nc3c(=O)[nH]c(=O)[nH]c3[nH]2)cc1OC | – | 0.0358 | 0.0358 | 22.5 | –
29 | COc1ccc(NC(=O)CSc2nc3c(N)ncnc3[nH]2)cc1OC | – | 0.005 | 0.005 | 18 | –
30 | O=C(CSc1nc2cccnc2[nH]1)Nc1ccc(F)cc1 | 30 | – | – | – | –
31 | COc1ccc(OC)c(NC(=O)CSc2nc3cccnc3[nH]2)c1 | 12 | – | – | – | –
32 | O=C(CSc1nc2cccnc2[nH]1)Nc1ccc(Cl)cc1 | 17 | – | – | – | –
33 | COc1ccc(NC(=O)CSc2nc3ccc(OCC(F)(F)F)nc3[nH]2)cc1OC | 61 | – | – | – | –
34 | COc1ccc(NC(=O)CSc2nc3ccccc3[nH]2)cc1OC | 34 | – | – | – | –
35 | O=C(CSc1nc2cccnc2[nH]1)Nc1ccc(Cl)c(Cl)c1 | 10 | – | – | – | –
36 | CN(C)c1ccc(NC(=O)CSc2nc3cccnc3[nH]2)cc1 | 23 | – | – | – | –
37 | COc1ccc(NC(=O)C(C)Sc2nc3cccnc3[nH]2)cc1OC (centres undefined) | 6 | – | – | – | –
38 | COc1ccc(NC(=O)CSc2nc3ccc(N4CCOCC4)nc3[nH]2)cc1OC | 45 | – | – | – | –
39 | COc1ccc(NC(=O)CSc2nc3c(=O)[nH]cnc3[nH]2)cc1OC | – | 0.02 | 0.02 | 14.3 | –
40 | Cc1cccc(C)c1NC(=O)CSc1nc2cccnc2[nH]1 | 19 | – | – | – | –
41 | COc1ccc(NC(=O)CSc2nc3cnccc3[nH]2)cc1OC | – | 0.0442 | 0.0442 | 29.2 | –
42 | Cc1ccc(NC(=O)CSc2nc3cccnc3[nH]2)cc1C | 11 | – | – | – | –
43 | COc1ccc(NC(=O)CSc2nc3ccc[nH]c-3n2)cc1OC | – | 0.217 | 0.217 | 22.3 | –
44 | O=C(CSc1nc2cccnc2[nH]1)Nc1cccc(Br)c1 | 23 | – | – | – | –
45 | COc1ccc(NS(=O)(=O)CSc2nc3ncccc3[nH]2)cc1OC | 50 | – | – | – | –
46 | COc1ccc(NC(=O)CSc2nc3cc(Br)cnc3[nH]2)cc1OC | – | 0.192 | 0.192 | 10.8 | –
47 | COc1ccc(NC(=O)CSc2nc3c(SC)nc(N)nc3[nH]2)cc1OC | – | 3.65 | 3.65 | 67.9 | –
48 | O=C(CSc1nc2cccnc2[nH]1)Nc1ccccc1 | 30 | – | – | – | –
49 | COc1ccc(NC(=O)CSc2nc3c(N)nc(SC)nc3[nH]2)cc1OC | – | 0.152 | 0.152 | 26.7 | –
50 | CCOc1nc(N)nc2[nH]c(SCC(=O)Nc3ccc(OC)c(OC)c3)nc12 | – | 1.01 | 1.01 | 33.6 | –
51 | COc1ccc(NC(=O)CSc2nc3c(OC)nc(N)nc3[nH]2)cc1OC | – | 8.04 | 8.04 | 42.2 | –
